From ChEMBL document CHEMBL1154858, “Synthesis, in vitro antibacterial and antifungal evaluations of new alpha-hydroxyphosphonate and new alpha-acetoxyphosphonate derivatives of tetrazolo [1, 5-a] quinoline” (2010)
≈ marks a conversion by molar mass, not a printed value.

Experiments:
Type in all cases: functional
Bacillus subtilis [1] = test: Antibacterial activity against Bacillus subtilis NCIM 2250 after 24 hrs by cup plate method; conditions: NCIM 2250, 24 h
Outline: (§1)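 Cup-plate MIC on Mueller Hinton agar plates containing the compound at 0 (control), 1, 2, 3, 5, 10, 15, 20, 30 and 40 (unit unclear), with compounds dissolved in DMF. Plates were read after 24 h and incubated further up to 72 h where needed. MIC is the lowest concentration giving no visible macroscopic growth.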

Escherichia coli [2] = test: Antibacterial activity against Escherichia coli ATCC 25922 after 24 hrs by cup plate method; conditions: ATCC 25922, 24 h; outline: as §1
Aspergillus niger [3] = test: Antifungal activity against Aspergillus niger NCIM 545 after 24 hrs by cup plate method; conditions: NCIM 545, 24 h; outline: as §1
Aspergillus niger [4] = test: Antifungal activity against Aspergillus niger NCIM 545 after 48 hrs by agar cup plate method
Outline: (§2)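 Fungal zone-of-inhibition test in Czapek Dox medium by the agar cup method, with compounds dissolved in DMF and griseofulvin in DMF as the reference. Plates were incubated at 28 ± 0.5 °C for 48 h. Activity was taken as the diameter of the zone of inhibited growth around the cup.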

Candida albicans [5] = test: Antifungal activity against Candida albicans MTCC 277 after 48 hrs by agar cup plate method; outline: as §2
Candida albicans [6] = test: Antifungal activity against Candida albicans MTCC 277 after 24 hrs by cup plate method; conditions: MTCC 277, 24 h; outline: as §1
Bacillus subtilis [7] = test: Antibacterial activity against Bacillus subtilis NCIM 2250 after 48 hrs by agar cup plate method
Outline: (§3)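 Agar cup plate zone-of-inhibition assay on Mueller Hinton agar, with compounds dissolved in DMF and streptomycin in DMF as the reference. Plates were incubated at 37 ± 0.5 °C for 48 h. Inhibition was scored as the diameter of the growth-free zone around the cup.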

Escherichia coli [8] = test: Antibacterial activity against Escherichia coli ATCC 25922 after 48 hrs by agar cup plate method; outline: as §3

| SMILES | MIC (Bacillus subtilis [1]) | MIC (Escherichia coli [2]) | MIC (Aspergillus niger [3]) | diameter of the inhibition zone (DIZ) (Aspergillus niger [4]) | diameter of the inhibition zone (DIZ) (Candida albicans [5]) | MIC (Candida albicans [6]) | diameter of the inhibition zone (DIZ) (Bacillus subtilis [7]) | diameter of the inhibition zone (DIZ) (Escherichia coli [8]) |
| --- | --- | --- | --- | --- | --- | --- | --- | --- |
| CCOP(=O)(OCC)C(O)c1cc2cccc(C)c2n2nnnc12 (configuration not stated) | 10 µg/mL (≈ 28.5 µM) | 25 µg/mL (≈ 71.4 µM) | 15 µg/mL (≈ 42.8 µM) | 13.1 mm | 13 mm | 10 µg/mL (≈ 28.5 µM) | 12.3 mm | 13.7 mm |
| CCOP(=O)(OCC)C(OC(C)=O)c1cc2cccc(CC)c2n2nnnc12 (configuration not stated) | 10 µg/mL (≈ 24.6 µM) | 10 µg/mL (≈ 24.6 µM) | 15 µg/mL (≈ 36.9 µM) | 13.5 mm | 12.1 mm | 10 µg/mL (≈ 24.6 µM) | 15.1 mm | 14.2 mm |
| CCOP(=O)(OCC)C(OC(C)=O)c1cc2ccccc2n2nnnc12 (configuration not stated) | 15 µg/mL (≈ 39.6 µM) | 10 µg/mL (≈ 26.4 µM) | 20 µg/mL (≈ 52.9 µM) | 13.4 mm | 14.2 mm | 10 µg/mL (≈ 26.4 µM) | 11.2 mm | 12.5 mm |
| CCOP(=O)(OCC)C(O)c1cc2cccc(OC)c2n2nnnc12 (configuration not stated) | 10 µg/mL (≈ 27.3 µM) | 15 µg/mL (≈ 40.9 µM) | 15 µg/mL (≈ 40.9 µM) | 11.5 mm | 13.8 mm | 15 µg/mL (≈ 40.9 µM) | 12.5 mm | 13.3 mm |
| CCOP(=O)(OCC)C(OC(C)=O)c1cc2ccc(C)cc2n2nnnc12 (configuration not stated) | 10 µg/mL (≈ 25.5 µM) | 15 µg/mL (≈ 38.2 µM) | 10 µg/mL (≈ 25.5 µM) | 15.2 mm | 13.4 mm | 10 µg/mL (≈ 25.5 µM) | 14.1 mm | 13.2 mm |
| CN[C@@H]1[C@H](O[C@H]2[C@H](O[C@H]3[C@H](O)[C@@H](O)[C@H](N=C(N)N)[C@@H](O)[C@@H]3N=C(N)N)O[C@@H](C)[C@]2(O)C=O)O[C@@H](CO)[C@H](O)[C@H]1O [STREPTOMYCIN] | 5 µg/mL (≈ 8.6 µM) | 5 µg/mL (≈ 8.6 µM) | – | – | – | – | 16.4 mm | 16.2 mm |
| CCOP(=O)(OCC)C(O)c1cc2cccc(CC)c2n2nnnc12 (configuration not stated) | 10 µg/mL (≈ 27.4 µM) | 20 µg/mL (≈ 54.9 µM) | 10 µg/mL (≈ 27.4 µM) | 14.2 mm | 13.4 mm | 10 µg/mL (≈ 27.4 µM) | 14.5 mm | 16.2 mm |
| CCOP(=O)(OCC)C(OC(C)=O)c1cc2cc(OC)ccc2n2nnnc12 (configuration not stated) | 10 µg/mL (≈ 24.5 µM) | 10 µg/mL (≈ 24.5 µM) | 10 µg/mL (≈ 24.5 µM) | 14.2 mm | 13.4 mm | 10 µg/mL (≈ 24.5 µM) | 13.2 mm | 12.4 mm |
| CCOP(=O)(OCC)C(OC(C)=O)c1cc2cccc(C)c2n2nnnc12 (configuration not stated) | 20 µg/mL (≈ 51 µM) | 10 µg/mL (≈ 25.5 µM) | 15 µg/mL (≈ 38.2 µM) | 12.2 mm | 12.2 mm | 10 µg/mL (≈ 25.5 µM) | 13.1 mm | 13.4 mm |
| CCOP(=O)(OCC)C(OC(C)=O)c1cc2cc(C)ccc2n2nnnc12 (configuration not stated) | 10 µg/mL (≈ 25.5 µM) | 15 µg/mL (≈ 38.2 µM) | 10 µg/mL (≈ 25.5 µM) | 14.1 mm | 13.1 mm | 10 µg/mL (≈ 25.5 µM) | 12 mm | 11.4 mm |
| CCOP(=O)(OCC)C(O)c1cc2cc(C)ccc2n2nnnc12 (configuration not stated) | 10 µg/mL (≈ 28.5 µM) | 10 µg/mL (≈ 28.5 µM) | 10 µg/mL (≈ 28.5 µM) | 14.2 mm | 13.2 mm | 10 µg/mL (≈ 28.5 µM) | 15.2 mm | 15 mm |
| CCOP(=O)(OCC)C(OC(C)=O)c1cc2cccc(OC)c2n2nnnc12 (configuration not stated) | 15 µg/mL (≈ 36.7 µM) | 25 µg/mL (≈ 61.2 µM) | 15 µg/mL (≈ 36.7 µM) | 13.4 mm | 12.1 mm | 15 µg/mL (≈ 36.7 µM) | 11.4 mm | 13.9 mm |
| CCOc1ccc2c(c1)cc(C(OC(C)=O)P(=O)(OCC)OCC)c1nnnn12 (configuration not stated) | 10 µg/mL (≈ 23.7 µM) | 10 µg/mL (≈ 23.7 µM) | 10 µg/mL (≈ 23.7 µM) | 14.5 mm | 14.1 mm | 10 µg/mL (≈ 23.7 µM) | 12.1 mm | 13.8 mm |
| CCOP(=O)(OCC)C(O)c1cc2cc(OC)ccc2n2nnnc12 (configuration not stated) | 10 µg/mL (≈ 27.3 µM) | 15 µg/mL (≈ 40.9 µM) | 15 µg/mL (≈ 40.9 µM) | 12.2 mm | 14.1 mm | 10 µg/mL (≈ 27.3 µM) | 12.4 mm | 13.3 mm |
| CCOP(=O)(OCC)C(O)c1cc2ccc(C)cc2n2nnnc12 (configuration not stated) | 10 µg/mL (≈ 28.5 µM) | 15 µg/mL (≈ 42.8 µM) | 15 µg/mL (≈ 42.8 µM) | 13.2 mm | 13.8 mm | 10 µg/mL (≈ 28.5 µM) | 13.6 mm | 12 mm |
| CCOP(=O)(OCC)C(O)c1cc2ccccc2n2nnnc12 (configuration not stated) | 10 µg/mL (≈ 29.7 µM) | 20 µg/mL (≈ 59.5 µM) | 15 µg/mL (≈ 44.6 µM) | 12.1 mm | 13.6 mm | 10 µg/mL (≈ 29.7 µM) | 12 mm | 13.4 mm |
| CCOc1ccc2c(c1)cc(C(O)P(=O)(OCC)OCC)c1nnnn12 (configuration not stated) | 10 µg/mL (≈ 26.3 µM) | 15 µg/mL (≈ 39.4 µM) | 15 µg/mL (≈ 39.4 µM) | 12.8 mm | 13.8 mm | 10 µg/mL (≈ 26.3 µM) | 15.4 mm | 13.5 mm |
| CCOP(=O)(OCC)C(OC(C)=O)c1cc2ccc(OC)cc2n2nnnc12 (configuration not stated) | 10 µg/mL (≈ 24.5 µM) | 15 µg/mL (≈ 36.7 µM) | 25 µg/mL (≈ 61.2 µM) | 12.5 mm | 13.8 mm | 10 µg/mL (≈ 24.5 µM) | 12.5 mm | 11.1 mm |
| CCOP(=O)(OCC)C(O)c1cc2ccc(OC)cc2n2nnnc12 (configuration not stated) | 10 µg/mL (≈ 27.3 µM) | 15 µg/mL (≈ 40.9 µM) | 10 µg/mL (≈ 27.3 µM) | 14.4 mm | 13.4 mm | 10 µg/mL (≈ 27.3 µM) | 12 mm | 13.6 mm |
| COC1=CC(=O)C[C@@H](C)[C@]12Oc1c(Cl)c(OC)cc(OC)c1C2=O [GRISEOFULVIN] | – | – | 5 µg/mL (≈ 14.2 µM) | 16.5 mm | 16.4 mm | 5 µg/mL (≈ 14.2 µM) | – | – |
